Reference: publication PMC6189524 (Journal of Functional Foods, 2018)

Assays:
[1] = Human bioavailability study: 24 h urinary excretion; format: in vivo; settings: humans; for 24 h urinary excretion, Snack: after 75 g baked snack; for 24 h urinary excretion, Snack / 24 h urinary excretion, Vegetable meal: per mg intake of corresponding compound; for 24 h urinary excretion, Vegetable meal: after 461 g vegetable meal
Summary of the method: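 Adult volunteers fasted overnight (≥10 h), then gave a fasted blood sample and spot urine. Each study meal was eaten within a targeted 15 min under nurse supervision. Urine was collected over 24 h postprandially, extracted liquid-liquid and analysed by LCMS for aglycones plus glucuronide, glucoside and sulfate conjugates. Results were expressed per mg intake, and the two meals were compared by paired t-test.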

[2] = In vitro gastric-duodenal digestion; format: in vitro ADME; settings: both snack and vegetable meals
[3] = Determination of phytochemicals in food products; settings: for change during the baking process (dough to final product): snack ratio broccoli:onion:carrot:parsley = 2.1:5.5:11.4:1
Caco-2/TC7 monolayer = assay: Transport; format: in vitro ADME; settings: p < 0.05
Summary of the method: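 Snack or vegetable-mix samples went through a simplified simulated gastric/small-intestinal digestion including amylase, run to completion and centrifuged to clear supernatant. Supernatant mixed 1:1 with DMEM was applied to Caco-2/TC7 monolayers; DMEM with 40 µM quercetin or apigenin served as the buffer control. Papp = (dQ/dt)/(Co·A), from total basolateral metabolites plus aglycone; mean ± SD, n = 3.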

Caco-2/TC7 cells = assay: Uptake of quercetin and apigenin by Caco-2/TC7 cells from digestates; format: in vitro ADME; settings: all digestates and DMEM-only control; p < 0.05
Summary of the method: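 Clear supernatants from simplified simulated stomach/small-intestine digestion (with amylase) were diluted 1:1 in DMEM and applied to Caco-2/TC7 cells; DMEM with 40 µM quercetin or apigenin served as control. Uptake was summed from metabolites in medium, metabolites in cells and aglycone in cells, and the rate was this total divided by time. Mean ± SD, n = 3.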

[4] = ref Rothwell, Day, & Morgan, 2005; cited from earlier work

Row | Structure (SMILES) | 24 h urinary excretion, Difference (absolute) vegetable meal vs snack [1] | 24 h urinary excretion, Snack [1] | 24 h urinary excretion, Vegetable meal [1] | urinary levels in 24 h urine, snack versus vegetable meal (paired t-test) [1] | other results
1 | CC1=C[C@H](O)CC(C)(C)[C@H]1/C=C/C(C)=C/C=C/C(C)=C/C=C/C=C(C)/C=C/C=C(C)/C=C/C1=C(C)C[C@@H](O)CC1(C)C [lutein] | – | – | – | – | present in the liquid phase after in vitro digestion [2]: around 0.4 mg
2 | CC(=O)N[C@@H](CSC(=S)NCCCC[S+](C)[O-])C(=O)O (stereo partly drawn) [Sulforaphane-NAC, sulforaphane-N-acetyl-cysteine] | 236.4 nmol per mg intake | 272.17 ± 280.8 nmol/mg intake | 508.54 ± 450.9 nmol/mg intake | approached significance | –
3 | O=c1c(O)c(-c2ccc(O)c(O)c2)oc2cc(O)cc(O)c12 [quercetin] | 0.38 nmol per mg intake | 0.34 ± 0.7 nmol/mg intake | 0.72 ± 1.3 nmol/mg intake | not significantly different | change during the baking process (dough to final product) [3]: +12%
4 | O=c1c(OS(=O)(=O)O)c(-c2ccc(O)c(O)c2)oc2cc(O)cc(O)c12 [Quercetin-3-sulfate] | 0.79 nmol per mg intake | 2.58 ± 1.9 nmol/mg intake | 3.36 ± 1.8 nmol/mg intake | – | –
5 | C[S+]([O-])CCCC/C(=N\OS(=O)(=O)O)S[C@@H]1O[C@H](CO)[C@@H](O)[C@H](O)[C@H]1O (stereo partly drawn) [glucoraphanin] | – | – | – | not significantly different | change during the baking process (dough to final product) [3]: −14%
6 | C[S+]([O-])CCCCN=C=S (stereo not drawn) [Sulforaphane] | 7.47 nmol per mg intake | 36.25 ± 27.9 nmol/mg intake | 43.72 ± 44.2 nmol/mg intake | – | –
7 | CC1=C(/C=C/C(C)=C/C=C/C(C)=C/C=C/C=C(C)/C=C/C=C(C)/C=C/C2=C(C)CCCC2(C)C)C(C)(C)CCC1 [β-carotene] | – | – | – | – | yield in the final product ([3]; dough with only carrots, after baking): 31.8 % (w/w); threshold value above which lost during the baking process ([3]; final snack product): 10–13 mg per 100 g dry matter; present in the liquid phase after in vitro digestion [2]: no detectable

The next lines start with results.

Row | 24 h urinary excretion, Difference (absolute) vegetable meal vs snack [1] | 24 h urinary excretion, Snack [1] | 24 h urinary excretion, Vegetable meal [1] | urinary levels in 24 h urine, snack versus vegetable meal (paired t-test) [1] | Structure (SMILES) | other results
8 | 0.23 nmol per mg intake | 4.17 ± 3.3 nmol/mg intake | 4.40 ± 2.5 nmol/mg intake | – | O=C(O)[C@H]1O[C@@H](Oc2c(-c3ccc(O)c(O)c3)oc3cc(O)cc(O)c3c2=O)[C@H](O)[C@@H](O)[C@@H]1O [Quercetin-3-GlcA, quercetin-3-glucuronide] | –
9 | 1.07 nmol per mg intake | 1.60 ± 2.0 nmol/mg intake | 2.67 ± 2.7 nmol/mg intake | significantly differed | COc1cc(-c2oc3cc(O)cc(O)c3c(=O)c2O[C@@H]2O[C@H](C(=O)O)[C@@H](O)[C@H](O)[C@H]2O)ccc1O [IR-3-GlcA, isorhamnetin-3-glucuronide] | –
10 | 0.99 nmol per mg intake | 6.32 ± 8.1 nmol/mg intake | 5.33 ± 6.6 nmol/mg intake | – | O=C(O)[C@H]1O[C@@H](Oc2cc(O)c3c(=O)cc(-c4ccc(O)cc4)oc3c2)[C@H](O)[C@@H](O)[C@@H]1O [A-7-GlcA] | –
11 | 0.05 nmol per mg intake | 0.15 ± 0.4 nmol/mg intake | 0.21 ± 0.3 nmol/mg intake | – | O=c1cc(-c2ccc(O)cc2)oc2cc(O[C@@H]3O[C@H](CO)[C@@H](O)[C@H](O)[C@H]3O)cc(O)c12 [A-7-Glc, apigenin-7-O-glucoside] | –
12 | 0.03 nmol per mg intake | 0.04 ± 0.1 nmol/mg intake | 0.07 ± 0.1 nmol/mg intake | – | O=c1c(O[C@@H]2O[C@H](CO)[C@@H](O)[C@H](O)[C@H]2O)c(-c2ccc(O)c(O)c2)oc2cc(O)cc(O)c12 [Quercetin-3-Glc, quercetin-3-O-glucoside] | –
13 | 0.19 nmol per mg intake | 3.37 ± 6.6 nmol/mg intake | 3.55 ± 4.6 nmol/mg intake | not significantly different | O=c1cc(-c2ccc(O)cc2)oc2cc(O)cc(O)c12 [apigenin] | change during the baking process (dough to final product) [3]: +6%; Papp compared to quercetin (Caco-2/TC7 monolayer): higher; rate of uptake compared to quercetin (Caco-2/TC7 cells): significantly higher; lipophilicity compared to quercetin [4]: higher lipophilicity
